Test results taken from ChEMBL document CHEMBL4422642, “Antiproliferative and Antimigratory Effects of a Novel YAP-TEAD Interaction Inhibitor Identified Using in Silico Molecular Docking” (J Med Chem, 2019).
Each block holds one compound with its values, some of them ahead of it. Activity calls are given as the source filed them. The calls are words filed in the database; no cut-off is given here.

Experiments:
HeLa [1] = experiment: Inhibition of TEAD (unknown origin) expressed in human HeLa cells at 100 uM after 6 hrs by nanoluciferase reporter gene assay relative to control; assay type: cell-based
Procedure, shortened: (§1)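 HeLa cells stably transduced with a lentiviral 8×TEAD-element secreted nanoluciferase reporter were seeded at 2 × 10^4 cells/well and grown 48 h. They were washed and treated with compound for 2 h, washed again and re-treated for 4 h. Secreted nanoluciferase in the conditioned medium was assayed with NanoGlo; n = 3.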

HeLa [2] = experiment: Cytotoxicity against human HeLa cells assessed as reduction in cell viability by measuring ethidium homodimer-1 uptake at 100 uM preincubated for 10 mins followed by ethidium homodimer-1 addition measured after 10 mins by fluorescence assay; assay type: cell-based
Procedure, shortened: (§2)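 Live/dead cell viability assay in HeLa cells. Maximum death was set by treating cells 10 min with 0.1% Triton-X, then 10 min with 0.4 μM ethidium homodimer-1. Fluorescence was read on a plate reader.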

HeLa [3] = experiment: Cytotoxicity against human HeLa cells assessed as reduction in cell viability by measuring ethidium homodimer-1 uptake up to 150 uM preincubated for 10 mins followed by ethidium homodimer-1 addition measured after 10 mins by fluorescence assay; assay type: cell-based; procedure, shortened: as §2
HeLa [4] = experiment: Inhibition of TEAD (unknown origin) expressed in human HeLa cells up to 150 uM after 6 hrs by nanoluciferase reporter gene assay; assay type: cell-based; procedure, shortened: as §1
HeLa [5] = experiment: Inhibition of 36B4 m-RNA expression in human HeLa cells up to 80 uM incubated for 2 hrs followed by compound wash out and re-treatment for 4 hrs by NanoGlo assay; assay type: functional, cell-based
HeLa [6] = experiment: Cytotoxicity against human HeLa cells assessed as reduction in cell viability by measuring ethidium homodimer-1 uptake at 60 uM preincubated for 10 mins followed by ethidium homodimer-1 addition measured after 10 mins by fluorescence assay; assay type: cell-based; procedure, shortened: as §2
Rattus norvegicus [7] = species on record: Rattus norvegicus; experiment: Inhibition of TEAD in rat VSMC assessed as reduction in CTGF m-RNA expression incubated for 2 hrs followed by compound wash out and re-treatment for 4 hrs by NanoGlo assay
[8] = Inhibition of TEAD (unknown origin) expressed in human HeLa cells after 6 hrs by nanoluciferase reporter gene assay; assay type: cell-based; procedure, shortened: as §1
VSMC [9] = experiment: Antiproliferative activity against rat VSMC assessed as reduction in EdU incorporation after 24 hrs by Hoechst 33342 staining-based fluorescence assay; assay type: functional, cell-based
Procedure, shortened: (§3)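 Click-iT EdU assay. Cells were treated with compound for 24 h total, with 10 μM EdU present for the final labeling period. Cells were then fixed in 4% formaldehyde, stained for EdU and counterstained with Hoechst 33342 for 20 min. EdU-positive nuclei were counted in at least three fields per well; n = 4.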

HeLa [10] = experiment: Antimigratory activity in human HeLa cells incubated for overnight followed by media replacement and measured every hour for 24 hrs by phase contrast microscopic analysis; assay type: functional, cell-based
Procedure, shortened: (§4)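 IncuCyte real-time scratch wound assay. Cells were seeded in 96-well plates and grown 36 h, then pretreated overnight with compound. Wells were scratched and the medium was replaced with compound-containing medium. Phase-contrast images of the wound were taken hourly for 24 h and relative wound confluence was calculated; n = 4.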

VSMC [11] = experiment: Inhibition of 36B4 m-RNA expression in rat VSMC up to 80 uM incubated for 2 hrs followed by compound wash out and re-treatment for 4 hrs by NanoGlo assay; assay type: functional, cell-based
[12] = target: T1, Transcriptional enhancer factor TEF-1 (Homo sapiens, UniProt P28347); experiment: (§5) Inhibition of GFP-tagged YAP1 (unknown origin) interaction with myc-tagged human TEAD1 expressed in human HeLa cells by measuring GFP-Trap at 200 uM incubated for 30 mins with myc-tagged human TEAD1 lysate followed by GFP-tagged YAP1 lysate addition measured after 30 mins by Western blot based immunoprecipitation assay; assay type: cell-based
Procedure, shortened: (§6)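 Myc-TEAD1 and GFP-YAP1 were expressed separately in transfected HeLa cells, and pooled cytosolic plus nuclear extracts were prepared. The myc-TEAD extract was incubated 30 min on ice with 200 μM compound, then an equal volume of GFP-YAP lysate was added for another 30 min. Complexes were pulled down with GFP-Trap or Myc-Trap beads and quantified by Western blot; n = 3.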

HeLa [13] = experiment: Inhibition of TEAD in human HeLa cells assessed as reduction in CCN1 m-RNA expression incubated for 2 hrs followed by compound wash out and re-treatment for 4 hrs by NanoGlo assay; assay type: cell-based
[14] = target: T1, Transcriptional enhancer factor TEF-1; experiment: Inhibition of NL-tagged YAP (unknown origin) interaction with myc-tagged human TEAD1 preincubated for 1 hr followed by NL-tagged YAP addition by NanoGlo assay
Procedure, shortened: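 Myc-TEAD1 from transfected HeLa lysate was captured with anti-myc antibody on protein-G-coated 96-well plates. Wells were pretreated with compound in PBS for 1 h at 4 °C, then co-incubated with lysate from HeLa cells expressing YAP–nanoluciferase. After four PBS washes, bound YAP–NL was read with NanoGlo.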

[15] = target: T1, Transcriptional enhancer factor TEF-1; experiment: Inhibition of human HEK293 cell lysate derived YAP interaction with recombinant GST-tagged human TEAD1 (194 to 411 residues) expressed in Escherichia coli soluBL21 at 200 uM after 18 hrs by Western blot analysis; assay type: subcellular
Procedure, shortened: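 GST–TEAD1 (about 5 μg) immobilized on glutathione resin beads, incubated with HEK293 whole-cell lysate containing endogenous YAP at 4 °C for 18 h. Resin washed; bound proteins eluted by boiling in Laemmli buffer. YAP and GST quantified by Western blot (anti-YAP, anti-GST); n = 2.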

Rattus norvegicus [16] = species on record: Rattus norvegicus; experiment: Inhibition of TEAD in rat VSMC assessed as reduction in CCN1 m-RNA expression incubated for 2 hrs followed by compound wash out and re-treatment for 4 hrs by NanoGlo assay
VSMC [17] = experiment: Inhibition of TNT1 m-RNA expression in rat VSMC up to 80 uM incubated for 2 hrs followed by compound wash out and re-treatment for 4 hrs by NanoGlo assay; assay type: functional, cell-based
HeLa [18] = experiment: Inhibition of TEAD in human HeLa cells assessed as reduction in CTGF m-RNA expression incubated for 2 hrs followed by compound wash out and re-treatment for 4 hrs by NanoGlo assay; assay type: cell-based
VSMC [19] = experiment: Antimigratory activity in rat VSMC incubated for overnight followed by media replacement and measured every hour for 24 hrs by phase contrast microscopic analysis; assay type: functional, cell-based; procedure, shortened: as §4
[20] = target: T1, Transcriptional enhancer factor TEF-1; experiment: as §5, with “myc-TRAP” for “GFP-Trap”; assay type: cell-based; procedure, shortened: as §6
HeLa [21] = experiment: Inhibition of TNT1 m-RNA expression in human HeLa cells up to 80 uM incubated for 2 hrs followed by compound wash out and re-treatment for 4 hrs by NanoGlo assay; assay type: functional, cell-based
HeLa [22] = experiment: Antiproliferative activity against human HeLa cells assessed as reduction in EdU incorporation after 24 hrs by Hoechst 33342 staining-based fluorescence assay; assay type: functional, cell-based; procedure, shortened: as §3

T1 sequence (P28347 whole entry): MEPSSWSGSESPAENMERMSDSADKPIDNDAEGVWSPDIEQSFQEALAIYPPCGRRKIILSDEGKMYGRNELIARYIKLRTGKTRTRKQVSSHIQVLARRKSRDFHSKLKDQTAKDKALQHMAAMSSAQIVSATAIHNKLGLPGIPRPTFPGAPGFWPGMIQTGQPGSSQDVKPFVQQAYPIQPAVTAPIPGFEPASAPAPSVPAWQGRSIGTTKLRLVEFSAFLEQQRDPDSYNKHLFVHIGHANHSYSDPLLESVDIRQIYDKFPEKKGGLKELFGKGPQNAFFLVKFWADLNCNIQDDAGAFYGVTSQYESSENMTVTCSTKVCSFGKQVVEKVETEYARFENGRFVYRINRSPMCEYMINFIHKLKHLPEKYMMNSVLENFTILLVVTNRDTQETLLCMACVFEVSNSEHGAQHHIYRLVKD

Compound: O=C(NCCn1ncc2c(N3CCN(c4ncccn4)CC3)ncnc21)C12CC3CC(CC(C3)C1)C2
inhibition (HeLa [1]): > 60% | Activity (HeLa [2]): Non-Toxic

Compound: OCC(O)CN1CCNCC1 (stereo not given)
Activity (HeLa [3]): Non-Toxic | inhibition (HeLa [4]): inactive

Compound: O=C(O)c1ccco1
Activity (HeLa [3]): Non-Toxic | inhibition (HeLa [4]): inactive

inhibition (Rattus norvegicus [7]): Dose-dependent effect | IC50 [8]: 110 µM | inhibition [12]: Active | inhibition [14]: Dose-dependent effect | inhibition [15]: Active | inhibition (Rattus norvegicus [16]): Dose-dependent effect | inhibition [20]: Active
Compound: Cc1ccc2c(c1)c1c3n2CCN(C[C@H](O)CN2CCN(C(=O)c4ccco4)CC2)[C@@H]3CCC1
inhibition (HeLa [5]): inactive | Activity (HeLa [6]): Non-Toxic | Activity (VSMC [9]): Dose-dependent effect | Activity (HeLa [10]): Dose-dependent effect | inhibition (VSMC [11]): inactive | inhibition (HeLa [1]): > 60% | Activity (HeLa [2]): Non-Toxic | inhibition (HeLa [13]): Dose-dependent effect | inhibition (VSMC [17]): inactive | inhibition (HeLa [18]): Dose-dependent effect | Activity (VSMC [19]): Dose-dependent effect | inhibition (HeLa [21]): inactive | Activity (HeLa [22]): Dose-dependent effect

Compound: CCc1nc(C)nc(Oc2ccc(OCCOc3ccc(C)cc3C)nn2)n1
inhibition (HeLa [1]): > 60% | Activity (HeLa [2]): Non-Toxic

Compound: COc1ccc2nc(NC3=NCN(Cc4ccco4)CN3)nc(C)c2c1
inhibition (HeLa [1]): > 60% | Activity (HeLa [2]): Non-Toxic
